Reference: ChEMBL document CHEMBL4052675, “Synthesis, biological evaluation and molecular modeling of imidazo[1,2-a]pyridine derivatives as potent antitubulin agents” (Bioorg Med Chem, 2017)
pIC50: −log10 of the molar value. The source made the active and inactive calls. The calls are words filed in the database; no cut-off is given here.

What was measured:
HT-29 [1] = assay: Cytotoxicity against human HT-29 cells after 72 hrs by MTT assay; assay type: functional, cell-based; details: HT-29, 72 h
In short: (§1)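 Cells grown in MEM with 10% FBS; about 4×10^3 cells per well, preincubated 24 h at 37 °C in 5% CO₂, then exposed to compounds for 72 h. MTT at a […] added for 4 h at 37 °C. Formazan dissolved in DMSO; absorbance read at 492 nm against 630 nm reference. Three runs per line; IC50 reported as mean ± SD.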

NCI-H460 = assay: Cytotoxicity against human NCI-H460 cells after 72 hrs by MTT assay; assay type: functional, cell-based; details: NCI-H460, 72 h; in short: as §1
A549 = assay: Cytotoxicity against human A549 cells after 72 hrs by MTT assay; assay type: functional, cell-based; details: A549, 72 h; in short: as §1
MKN-45 = assay: Cytotoxicity against human MKN45 cells after 72 hrs by MTT assay; assay type: functional, cell-based; details: MKN-45, 72 h; in short: as §1
SMMC-7721 = assay: Cytotoxicity against human SMMC7721 cells after 72 hrs by MTT assay; assay type: functional, cell-based; details: SMMC-7721, 72 h; in short: as §1
Homo sapiens [2] = species: Homo sapiens; assay: Inhibition of tubulin polymerization in human HT-29 cells assessed as abnormal microtubule network formation at 20 nM after 24 hrs by DAPI staining based immunofluorescence microscopic analysis; assay type: cell-based
In short: (§2)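 HT-29 seeded at 1×10^4 per well, grown 24 h, then treated 24 h; controls received medium. Fixed in 4% formaldehyde/PBS (30 min, −20 °C), permeabilized with 0.2% Triton X-100, and blocked with 5% BSA. Stained with anti-α-tubulin (1:100, overnight, 4 °C), then FITC anti-mouse secondary (1:100, 2 h, 37 °C). DAPI counterstain; imaged by fluorescence microscopy.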

Homo sapiens [3] = species: Homo sapiens; assay: Inhibition of tubulin polymerization in human HT-29 cells assessed as microtubule disruption by measuring scattered short microtubule fragment in cytoplasm at 20 nM after 24 hrs by DAPI staining based immunofluorescence microscopic analysis; assay type: cell-based; in short: as §2
Homo sapiens [4] = species: Homo sapiens; assay: Inhibition of colchicine binding to tubulin (unknown origin) up to 15 uM pretreated for 1 hr followed by colchicine addition by spectrofluorometric method
In short: (§3)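 Tubulin preincubated 1 h at 37 °C with test agent (0, 1.6, 5, 15 μM), then colchicine added to a final 5 μM. Fluorescence read at excitation 365 nm and emission 435 nm, with buffer blank subtracted. Value is F/F0 × 100%, where F0 is fluorescence of the colchicine–tubulin complex without competitor.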

HT-29 [5] = assay: Potency index, ratio of CA-4 IC50 to test compound IC50 for human HT-29 cells; assay type: functional
Homo sapiens [6] = species: Homo sapiens; assay: Inhibition of tubulin polymerization in human HT-29 cells assessed as abnormal microtubule network formation at 88 nM after 24 hrs by DAPI staining based immunofluorescence microscopic analysis; assay type: cell-based; in short: as §2
Homo sapiens [7] = species: Homo sapiens; assay: Inhibition of tubulin polymerization in human HT-29 cells assessed as microtubule disruption by measuring scattered short microtubule fragment in cytoplasm at 88 nM after 24 hrs by DAPI staining based immunofluorescence microscopic analysis; assay type: cell-based; in short: as §2
HT-29 [8] = assay: Potency index, ratio of crolibulin IC50 to test compound IC50 for human HT-29 cells; assay type: functional
Homo sapiens [9] = species: Homo sapiens; assay: Inhibition of colchicine binding to tubulin (unknown origin) pretreated for 1 hr followed by colchicine addition by spectrofluorometric method; in short: as §3

SMILES | pIC50 (HT-29 [1]) | pIC50 (NCI-H460) | pIC50 (A549) | pIC50 (MKN-45) | pIC50 (SMMC-7721) | inhibition (Homo sapiens [2]) | inhibition (Homo sapiens [3]) | inhibition (Homo sapiens [4]) | Ratio IC50 (HT-29 [5]) | inhibition (Homo sapiens [6]) | inhibition (Homo sapiens [7]) | Ratio IC50 (HT-29 [8]) | inhibition (Homo sapiens [9])
COc1ccc(-c2cc(-c3ccc(F)cc3)n3c(CN(C)C)cnc3c2C#N)c(OC)c1OC | 6.10 | 5.03 | 6.17 | 5.16 | 5.52 |  |  |  |  |  |  |  | 
N#Cc1c(-c2ccc(F)cc2Cl)cc(-c2c[nH]c3ccccc23)n2cc(CNC3CCCCC3)nc12 | 7.70 | 7.10 | 5.60 | 5.43 | 5.31 |  |  |  |  |  |  |  | 
COc1ccc(-c2cc(-c3ccc(F)cc3F)n3c(CN4CCC(C)CC4)cnc3c2C#N)c(OC)c1OC | 6.85 | 7.22 | 5.84 | 5.77 | 5.46 |  |  |  |  |  |  |  | 
COc1ccc(/C=C\c2cc(OC)c(OC)c(OC)c2)cc1O [COMBRETASTATIN A4] | 7.30 | 7.10 | 6.37 | 6.96 | 5.72 | Active | Active | Active |  |  |  |  | 
CC(=O)O[C@H]1C(=O)[C@@]2(C)[C@H]([C@H](OC(=O)c3ccccc3)[C@]3(O)C[C@H](OC(=O)[C@H](O)[C@@H](NC(=O)c4ccccc4)c4ccccc4)C(C)=C1C3(C)C)[C@]1(OC(C)=O)CO[C@@H]1C[C@@H]2O |  |  |  |  |  |  |  | inactive |  |  |  |  | 
COc1cc(-c2cc(-c3ccc(F)cc3F)n3c(CN4CCCC4)cnc3c2C#N)cc(OC)c1OC | 6.15 | 6.89 | 5.92 | 4.94 | 5.53 |  |  |  |  |  |  |  | 
CN1CCN(Cc2cn3c(-c4c[nH]c5ccccc45)cc(-c4ccc(F)cc4F)c(C#N)c3n2)CC1 | 6.96 | 6.77 | 6.04 | 5.57 | 5.42 |  |  |  |  |  |  |  | 
N#Cc1c(-c2ccc(F)cc2F)cc(-c2c[nH]c3ccccc23)n2cc(CN3CCCC3)nc12 | 7.40 | 7.30 | 5.99 | 6.32 | 5.30 |  |  |  |  |  |  |  | 
CCN(CC)Cc1cnc2c(C#N)c(-c3ccc(OC)c(OC)c3OC)cc(-c3ccc(F)cc3)n12 | 5.52 | 5.51 | 5.71 | 4.63 | 5.16 |  |  |  |  |  |  |  | 
COc1ccc(-c2cc(-c3ccc(F)cc3F)n3c(CN(C)C)cnc3c2C#N)c(OC)c1OC | 6.64 | 6.70 | 5.70 | 5.04 | 5.19 |  |  |  |  |  |  |  | 
CCN(CC)Cc1cnc2c(C#N)c(-c3cc(OC)c(OC)c(OC)c3)cc(-c3ccc(F)cc3F)n12 | 5.45 | 6.12 | < 4.00 | 4.39 | < 4.00 |  |  |  |  |  |  |  | 
COc1ccc(-c2cc(-c3ccc(F)cc3)n3c(CN4CCN(C)CC4)cnc3c2C#N)c(OC)c1OC | 5.69 | 5.41 | 4.91 | 5.26 | 4.61 |  |  |  |  |  |  |  | 
CNCc1cnc2c(C#N)c(-c3ccc(OC)c(OC)c3OC)cc(-c3ccc(F)cc3F)n12 | 7.15 | 7.70 | 6.89 | 5.57 | 5.93 |  |  |  |  |  |  |  | 
CNCc1cn2c(-c3c[nH]c4ccccc34)cc(-c3ccc(F)cc3F)c(C#N)c2n1 | 6.80 | 6.70 | 5.05 | 4.74 | 4.79 |  |  |  |  |  |  |  | 
CC(C)NCc1cn2c(-c3c[nH]c4ccccc34)cc(-c3ccc(F)cc3F)c(C#N)c2n1 | 7.10 | 6.74 | 5.72 | 5.48 | 5.18 |  |  |  |  |  |  |  | 
COc1ccc(-c2cc(-c3ccc(F)cc3F)n3c(CN4CCCC4)cnc3c2C#N)c(OC)c1OC | 5.87 | 7.22 | 6.10 | 5.14 | 5.62 |  |  |  |  |  |  |  | 
COc1ccc(-c2cc(-c3ccc(F)cc3)n3c(CN4CCCC4)cnc3c2C#N)c(OC)c1OC | 5.71 | 4.81 | 5.88 | 5.23 | 5.29 |  |  |  |  |  |  |  | 

SMILES | pIC50 (HT-29 [1]) | pIC50 (NCI-H460) | pIC50 (A549) | pIC50 (MKN-45) | pIC50 (SMMC-7721) | inhibition (Homo sapiens [2]) | inhibition (Homo sapiens [3]) | inhibition (Homo sapiens [4]) | Ratio IC50 (HT-29 [5]) | inhibition (Homo sapiens [6]) | inhibition (Homo sapiens [7]) | Ratio IC50 (HT-29 [8]) | inhibition (Homo sapiens [9])
CCN(CC)Cc1cnc2c(C#N)c(-c3ccc(OC)c(OC)c3OC)cc(-c3ccc(F)cc3F)n12 | 6.68 | 7.22 | 5.98 | 5.17 | 5.88 |  |  |  |  |  |  |  | 
CNCc1cnc2c(C#N)c(-c3ccc(OC)c(OC)c3OC)cc(-c3ccc(F)cc3)n12 | 6.08 | 5.73 | 6.15 | 5.52 | 5.35 |  |  |  |  |  |  |  | 
COc1ccc(-c2cc(-c3ccc(F)cc3)n3c(CN4CCOCC4)cnc3c2C#N)c(OC)c1OC | 5.99 | 5.01 | 5.45 | 4.98 | 5.39 |  |  |  |  |  |  |  | 
COc1cc(-c2cc(-c3ccc(F)cc3F)n3c(CN(C)C)cnc3c2C#N)cc(OC)c1OC | 6.44 | 6.17 | 4.51 | 4.85 | 4.20 |  |  |  |  |  |  |  | 
COc1ccc(-c2cc(-c3ccc(F)cc3F)n3c(CN4CCOCC4)cnc3c2C#N)c(OC)c1OC | 6.33 | 7.10 | 5.94 | 5.62 | 5.49 |  |  |  |  |  |  |  | 
CCNCc1cnc2c(C#N)c(-c3ccc(OC)c(OC)c3OC)cc(-c3ccc(F)cc3)n12 | 6.04 | 5.34 | 5.49 | 5.10 | 5.22 |  |  |  |  |  |  |  | 
CNCc1cn2c(-c3c[nH]c4ccccc34)cc(-c3ccc(F)cc3Cl)c(C#N)c2n1 | 6.92 | 6.60 | 5.98 | 5.61 | 5.25 |  |  |  |  |  |  |  | 
CN1CCN(Cc2cn3c(-c4c[nH]c5ccccc45)cc(-c4ccc(F)cc4Cl)c(C#N)c3n2)CC1 | 6.85 | 6.66 | 5.81 | 5.44 | 5.15 |  |  |  |  |  |  |  | 
N#Cc1c(-c2ccc(F)cc2F)cc(-c2c[nH]c3ccccc23)n2cc(CNC3CC3)nc12 | 7.40 | 6.55 | 5.02 | 5.43 | 5.17 |  |  |  |  |  |  |  | 
N#Cc1c(-c2ccc(F)cc2F)cc(-c2c[nH]c3ccccc23)n2cc(CN3CCOCC3)nc12 | 5.57 | 6.72 | 5.48 | 5.10 | 4.89 |  |  |  |  |  |  |  | 
CC1CCN(Cc2cn3c(-c4c[nH]c5ccccc45)cc(-c4ccc(F)cc4F)c(C#N)c3n2)CC1 | 8.00 | 6.70 | 5.44 | 5.58 | 5.45 |  |  |  |  |  |  |  | 
CCN(CC)Cc1cn2c(-c3c[nH]c4ccccc34)cc(-c3ccc(F)cc3F)c(C#N)c2n1 | 7.70 | 6.96 | 7.10 | 5.49 | 5.72 |  |  |  |  |  |  |  | 
CN(C)Cc1cn2c(-c3c[nH]c4ccccc34)cc(-c3ccc(F)cc3F)c(C#N)c2n1 | 7.22 | 6.72 | 5.95 | 5.87 | 5.28 |  |  |  |  |  |  |  | 
N#Cc1c(-c2ccc(F)cc2F)cc(-c2c[nH]c3ccccc23)n2cc(CNC3CCCCC3)nc12 | 8.00 | 7.40 | 6.27 | 5.62 | 5.25 |  |  |  | 5 | Active | Active | 52 | Dose-dependent effect
CCNCc1cn2c(-c3c[nH]c4ccccc34)cc(-c3ccc(F)cc3F)c(C#N)c2n1 | 7.30 | 6.82 | 6.04 | 5.56 | 5.21 |  |  |  |  |  |  |  | 
CCNCc1cnc2c(C#N)c(-c3ccc(OC)c(OC)c3OC)cc(-c3ccc(F)cc3F)n12 | 7.05 | 7.52 | 6.77 | 5.45 | 5.88 |  |  |  |  |  |  |  | 
